The nature of series [1]: Plasma concentration in cynomolgus monkey at 5 mg/kg, po measured after 2 hrs of administration. The class given is ADME, organism-based, Macaca fascicularis. In a few lines:
(§1)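 Cynomolgus monkeys (n=2) dosed orally. Blood and brain collected 2 h after dosing. Plasma (ng/mL) and striatum (ng/g) concentrations measured and the striatum/plasma ratio taken per animal and as the mean. Brain free concentration derived using protein binding ratio.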

Series [2] in a line: Drug uptake in cynomolgus monkey striatum at 5 mg/kg, po measured after 2 hrs of administration. Format: ADME, organism-based, Macaca fascicularis. Particulars: read-out: Drug uptake. In a few lines: as §1
Series [3] can be described thus: Ratio of drug level in cynomolgus monkey striatum to plasma at 5 mg/kg, po measured after 2 hrs of administration.
Series [4] is described as follows: Metabolic stability in human liver microsomes assessed as intrinsic clearance incubated for 30 mins in presence of NADPH measured per mg protein. Format: ADME, Microsome. Particulars: for microsomal CLint: liver microsomes, read-out: CLH. In a few lines: (§2)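 Compound incubated with human or rat hepatic microsomes plus NADPH at 37 °C for 30 min. Intrinsic clearance expressed as μL/min/mg protein.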

A short description of series [5]: Metabolic stability in rat liver microsomes assessed as intrinsic clearance incubated for 30 mins in presence of NADPH measured per mg protein. The class given is ADME, Microsome. The following applies: for microsomal CLint: liver microsomes, read-out: CLH; for CLH: microsomes, 0.5 h. In a few lines: as §2
A short description of series [6]: Glutathione reactivity assessed as dansylatedGSH-compound conjugate formation in presence of human liver microsomes by fluorescence detector based HPLC analysis. The class given is physicochemical. In a few lines: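 Reactive metabolite trapping: compound incubated with dansylated glutathione and human liver microsomes. dGSH-conjugate quantified by HPLC with fluorescence detection and reported in μmol/L.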

Series [7] in a line: Plasma concentration in mouse at 10 mg/kg, po. Format: ADME, organism-based. Particulars: in vivo. The method in brief:
(§3)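 Mouse PK after a single oral dose (2 mg/kg; 10 mg/kg where marked). Plasma concentration given in ng/mL and brain concentration in ng/g tissue. Brain/plasma ratio computed from these. Values given as mean ± spread.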

The nature of series [8]: Solubility of the compound at pH 1.2. Format: physicochemical. Particulars: buffer.
Series [9] is described as follows: Solubility of the compound at pH 7.4. The class given is physicochemical. The following applies: buffer.
Series [10] is described as follows: Half life in mouse. The class given is ADME, organism-based. The following applies: in vivo.
A short description of series [11]: Clearance in mouse. The class given is ADME, organism-based. Particulars: in vivo.
The nature of series [12]: Drug concentration in mouse brain at 10 mg/kg, po measured per gm of tissue. Format: ADME, organism-based. Particulars: in vivo. In a few lines: as §3
Series [13] in a line: Ratio of drug concentration in brain to plasma in mouse at 10 mg/kg, po. The class given is ADME, organism-based. Particulars: read-out: BPR. In a few lines: as §3
Series [14] is described as follows: Plasma concentration in mouse at 2 mg/kg, po. Format: ADME, organism-based. Particulars: in vivo. The method in brief: as §3
A short description of series [15]: Ratio of drug concentration in brain to plasma in mouse at 2 mg/kg, po. The class given is ADME, organism-based. Particulars: read-out: BPR. In a few lines: as §3
The nature of series [16]: Drug concentration in mouse brain at 2 mg/kg, po measured per gm of tissue. The following applies: in vivo. Format: ADME, organism-based. In a few lines:
as §3

The values that follow come from ChEMBL document CHEMBL4834453, “Discovery of N-(6-(5-fluoro-2-(piperidin-1-yl)phenyl)pyridazin-3-yl)-1-(tetrahydro-2H-pyran-4-yl)methanesulfonamide as a brain-permeable and metabolically stable kynurenine monooxygenase inhibitor” (Bioorg Med Chem Lett, 2021).

In brackets after ≈: the same amount, converted by molar mass.

Regarding `O=C(O)c1cc(-c2ccc(Cl)c(OC3CC3)c2)ncn1`, the concentration at 2 h in series [1] turned out to be 15600 ng/mL; in [2] it was 64.8 ng/g. The Kp at 2 h in series [3] amounted to 0.004.

In the case of `Cc1ccc(S(=O)(=O)Nc2ccc(-c3ccccc3N3CCCCC3)nn2)cc1`, the microsomal CLint in series [4] amounted to 1.07 µL/min/mg; in [5], 0.395 µL/min/mg. Further, in [6], the Drug metabolism came out at 0.000852 µmol/mL. This molecule came in with a Cp in [7] of 808 ng/mL. For the same molecule, the solubility in [8] was 163 µg/mL (≈ 399 µM); in [9], under 1 µg/mL. The half-life in series [10] is 18 min. In addition, in [11], the clearance came out at 67 mL/min/kg. In series [12], this molecule had a Ct of 230 ng/g. For the same molecule, the Kp in [13] was 0.28.

For `COCCCS(=O)(=O)Nc1ccc(-c2cc(F)ccc2N2CCCCC2)nn1`, the CLH in [4] (microsomes, 0.5 h) came to 0.026 µL/min/mg; in series [5] it was 0.045 µL/min/mg. In addition, the Drug metabolism in [6] was determined as 0 µmol/mL.

Take `Cc1ccc(S(=O)(=O)Nc2ccc(-c3c(F)cccc3N3CCCCC3)nn2)cc1`: the figures for the microsomal CLint in series [4] and in series [5] were 0.478 µL/min/mg and 0.339 µL/min/mg, respectively. Besides, in series [6], the Drug metabolism was 0.000637 µmol/mL. The molecule further had a Cp in series [14] of 284 ng/mL. The Kp in [15] worked out at 0.28. The molecule further displayed a Ct in [16] of 79 ng/g.

Turning to `CCS(=O)(=O)Nc1ccc(-c2cc(F)ccc2N2CCCCC2)nn1`, the microsomal CLint in [4] was 0.156 µL/min/mg; in series [5] it was under 0.05 µL/min/mg. In series [6], the Drug metabolism was 0 µmol/mL.

Turning to `Cc1ccc(S(=O)(=O)Nc2ccc(-c3cccc(F)c3N3CCCCC3)nn2)cc1`, the results for the microsomal CLint in series [4] and in [5] were 0.178 µL/min/mg and 0.518 µL/min/mg, respectively. In addition, in series [6], the Drug metabolism is 0.000146 µmol/mL.

In the case of `O=S(=O)(CC(F)(F)F)Nc1ccc(-c2cc(F)ccc2N2CCCCC2)nn1`, the microsomal CLint in series [4] turned out to be 0.569 µL/min/mg; in series [5] it was 0.265 µL/min/mg. Further, the Drug metabolism in series [6] was 0 µmol/mL.

As to `COCCS(=O)(=O)Nc1ccc(-c2cc(F)ccc2N2CCCCC2)nn1`, the microsomal CLint in [4] came out at 0.179 µL/min/mg. For the same molecule, in series [5], the CLH was 0.05 µL/min/mg. The Drug metabolism in series [6] turned out to be 0 µmol/mL.

As for `O=S(=O)(CC1CCCC1)Nc1ccc(-c2cc(F)ccc2N2CCCCC2)nn1`, the microsomal CLint was 0.703 µL/min/mg in series [4] and 1.6 µL/min/mg in series [5]. For the same molecule, in series [6], the Drug metabolism is 0.00049 µmol/mL.

Turning to `O=S(=O)(CC1CCCCO1)Nc1ccc(-c2cc(F)ccc2N2CCCCC2)nn1` (stereo unspecified), the microsomal CLint in series [4] is 0.139 µL/min/mg; in [5], 0.435 µL/min/mg. For the same molecule, the Drug metabolism in series [6] amounted to 0 µmol/mL.

Turning to `CCCS(=O)(=O)Nc1ccc(-c2cc(F)ccc2N2CCCCC2)nn1`, the microsomal CLint in series [4] came to 0.179 µL/min/mg; in [5], 0.168 µL/min/mg. In addition, the Drug metabolism in series [6] came to 0 µmol/mL.

`CC(C)CS(=O)(=O)Nc1ccc(-c2cc(F)ccc2N2CCCCC2)nn1`: the microsomal CLint stood at 0.375 µL/min/mg in series [4] and 0.483 µL/min/mg in series [5]. In [6], the Drug metabolism was found to be 0.00011 µmol/mL.
